From PubChem BioAssay
An excerpt weighted towards active compounds, which were near 2.3% of everything screened.
DNA FID counter – displaces DNA intercalator in HCV helicase counter-screen; DNA fluorescent intercalator displacement, fluorescence; inhibition, % at 7.9 µM; 290,000 compounds, 0.17% hits; in the data active = inhibition above about 37%;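 also: 0% = vehicle and 100% = reference compound; higher means more ethidium bromide displaced from hairpin DNA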
TRPC4 agonist – opens the mouse TRPC4 cation channel; Q9QUQ5; B-score at 10 µM; HEK293 TRPC4beta/mu-opioid, Fluo4 calcium fluorescence; stronger effect = higher value; 310,000 compounds, 0.49% hits; AID 2237;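 active = B-score above 5 SD of library B-scores, and initial fluorescence ratio not above library mean plus 5 SD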;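 also: positive B-score marks a calcium rise read as TRPC4 activation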
Target sequence (Q9QUQ5 whole entry, looked up): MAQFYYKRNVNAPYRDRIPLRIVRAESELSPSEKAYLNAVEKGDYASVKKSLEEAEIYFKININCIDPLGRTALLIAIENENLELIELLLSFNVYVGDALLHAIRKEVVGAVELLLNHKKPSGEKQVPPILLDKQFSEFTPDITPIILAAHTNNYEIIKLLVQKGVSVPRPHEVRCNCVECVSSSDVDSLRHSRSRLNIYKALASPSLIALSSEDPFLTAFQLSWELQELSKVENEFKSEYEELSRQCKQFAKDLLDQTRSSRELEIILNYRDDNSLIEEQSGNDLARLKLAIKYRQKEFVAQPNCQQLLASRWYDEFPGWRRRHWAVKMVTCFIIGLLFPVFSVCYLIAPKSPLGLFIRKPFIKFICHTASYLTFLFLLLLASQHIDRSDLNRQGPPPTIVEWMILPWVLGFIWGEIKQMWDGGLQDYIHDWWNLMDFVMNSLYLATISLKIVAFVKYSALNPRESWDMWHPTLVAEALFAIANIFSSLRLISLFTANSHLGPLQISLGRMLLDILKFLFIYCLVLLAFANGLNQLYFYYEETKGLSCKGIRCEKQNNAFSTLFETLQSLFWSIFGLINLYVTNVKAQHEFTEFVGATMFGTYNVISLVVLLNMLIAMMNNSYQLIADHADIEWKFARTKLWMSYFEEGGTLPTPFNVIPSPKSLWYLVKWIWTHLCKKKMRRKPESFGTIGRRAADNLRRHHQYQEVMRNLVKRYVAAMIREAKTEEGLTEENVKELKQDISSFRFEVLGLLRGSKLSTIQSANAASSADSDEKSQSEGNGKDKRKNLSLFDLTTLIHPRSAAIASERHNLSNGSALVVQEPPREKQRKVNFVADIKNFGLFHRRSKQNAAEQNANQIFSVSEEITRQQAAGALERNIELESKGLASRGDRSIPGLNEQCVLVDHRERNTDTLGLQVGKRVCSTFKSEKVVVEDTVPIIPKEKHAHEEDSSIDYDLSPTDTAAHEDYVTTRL
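Material: TRPC4beta and mu-opioid receptor HEK293 stable cells | Incubation: 45 min room-temperature Fluo4 loading, 110 s read | Detection: Kinetic Fluo4 calcium fluorescence | Measure: Integrated baseline-normalised fluorescence ratio, converted to per-well B score | Benchmarks: Low control buffer alone, high control maximal DAMGO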
TRPC6 inh – blocks the mouse TRPC6 cation channel. B-score at 10 µM. HEK293-TRPC6, membrane potential dye, ACh-evoked depolarization; stronger effect = lower value. 310,000 compounds, 1.1% hits. AID 2553. Q61143;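 active = B-score under library mean minus 3 SD, initial fluorescence not abnormally high, positive integrated signal ratio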;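 also: B-score derived from integrated fluorescence ratio over the kinetic read; more negative B-score means stronger inhibition of depolarization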
TRPC6 activator – mouse TRPC6 channel activation. HEK293-TRPC6 membrane potential dye fluorescence; stronger effect = higher value. B-score at 10 µM. 310,000 compounds, 0.13% hits;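 active = B-score of the integrated fluorescence ratio above library mean plus 3 SD, and starting fluorescence ratio within library mean plus 5 SD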;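 also: higher score means more depolarization so channel activation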
TRPC4 potent – allosteric potentiators of mouse TRPC4 channel | Q9QUQ5 | HEK293 TRPC4beta/mu-opioid, DAMGO EC20, Fluo-4 Ca2+ flux; stronger effect = higher value | B-score at 10 µM | 310,000 compounds, 0.42% hits | AID 2227;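 active = B-score of calcium response area above 5 SD of library B-scores, with initial fluorescence ratio within 5 SD of library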;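 also: B-score of integrated fluorescence ratio over time as area under calcium response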
TRPC4 block – blocks the mouse TRPC4 cation channel; Q9QUQ5; HEK293 TRPC4beta/mu-opioid, DAMGO-evoked Fluo4 calcium flux; stronger effect = lower value; B-score at 10 µM; 300,000 compounds, 0.39% hits;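 active = B-score over 3 SD under the library average, no early fluorescence shift, positive overall ratio signal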
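Assay system: TRPC4beta/mu-opioid receptor HEK293 cell line; compound dosing: single concentration per test compound; detection: Fluo4 Ca2+ flux fluorescence; evaluation: per-well B score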
The depositor's hits bear a star.

How did COc1cc(C)c(/C=C(\C#N)C(=O)Nc2ccc(C)cc2)cc1C(C)C do in these assays?
DNA FID counter: 3; TRPC4 agonist: inactive; TRPC6 inh: inactive; TRPC6 activator: inactive; TRPC4 potent: inactive; TRPC4 block: inactive

How did OC1(c2ccc(F)cc2)CN(c2ccccc2)C2=[N+]1CCS2 (configuration not stated) do in these assays?
DNA FID counter: -12; TRPC4 agonist: inactive; TRPC6 inh: inactive; TRPC6 activator: inactive; TRPC4 potent: inactive; TRPC4 block: -6*

What do the screens show for `O=C(CN1CCN(S(=O)(=O)N2CCCCC2)CC1)Nc1ccc(Br)cc1`?
DNA FID counter: -27; TRPC4 agonist: inactive; TRPC6 inh: inactive; TRPC6 activator: inactive; TRPC4 potent: inactive; TRPC4 block: inactive

What do the screens show for `COc1cc2cc(C(N)=O)c(N)nc2cc1OC`?
DNA FID counter: 8; TRPC4 agonist: inactive; TRPC6 inh: inactive; TRPC6 activator: inactive; TRPC4 potent: 13*; TRPC4 block: inactive

What do the screens show for `C#CCOCCOCCOCCNc1nc(N2CCN(C(=O)[C@H]([C@@H](C)CC)n3cc([C@@H](N)CC(C)C)nn3)CC2)nc(N2CCN(C(=O)[C@H](Cc3cc4ccccc4[nH]3)n3cc([C@@H](N)Cc4ccc(O)cc4)nn3)CC2)n1`?
DNA FID counter: 44*; TRPC4 agonist: inactive; TRPC6 inh: inactive; TRPC6 activator: inactive; TRPC4 potent: inactive; TRPC4 block: inactive

What do the screens show for `Cc1cc(N2CCN(C)CC2)nc2ccc(NC(=S)NCCCN3CCc4ccccc4C3)cc12`?
DNA FID counter: 41*; TRPC4 agonist: inactive; TRPC6 inh: inactive; TRPC6 activator: inactive; TRPC4 potent: inactive; TRPC4 block: inactive

What do the screens show for `COc1ccc(N2CCN(C(=O)c3ccc(N(C)S(=O)(=O)c4ccc(C)cc4)cc3)CC2)cc1`?
DNA FID counter: -43; TRPC4 agonist: 44*; TRPC6 inh: inactive; TRPC6 activator: inactive; TRPC4 potent: 38*; TRPC4 block: inactive

Results for COc1ccc(OCCN(C)Cc2c(O)ccc3ccccc23)cc1 ?
DNA FID counter: -4; TRPC4 agonist: inactive; TRPC6 inh: inactive; TRPC6 activator: inactive; TRPC4 potent: 18*; TRPC4 block: inactive

What do the screens show for `C=CCn1c(SCc2n[nH]c(=S)n2-c2ccccc2)nnc1-c1ccccc1`?
DNA FID counter: -21; TRPC4 agonist: inactive; TRPC6 inh: inactive; TRPC6 activator: inactive; TRPC4 potent: 11*; TRPC4 block: inactive

Results for CCSc1ncccc1-c1nc2ccccc2[nH]1 ?
DNA FID counter: 2; TRPC4 agonist: inactive; TRPC6 inh: inactive; TRPC6 activator: inactive; TRPC4 potent: inactive; TRPC4 block: -7*

What do the screens show for `COc1cc(/C=C2/S/C(=N/S(=O)(=O)c3ccccc3)NC2=O)c([N+](=O)[O-])cc1OC`?
DNA FID counter: -9; TRPC4 agonist: inactive; TRPC6 inh: inactive; TRPC6 activator: inactive; TRPC4 potent: inactive; TRPC4 block: inactive

What do the screens show for `Cc1ccc(NC(=O)CSc2n[nH]c(-c3cccnc3)n2)cc1Cl`?
DNA FID counter: -8; TRPC4 agonist: inactive; TRPC6 inh: inactive; TRPC6 activator: inactive; TRPC4 potent: inactive; TRPC4 block: inactive

What do the screens show for `CCc1ccc(NC(=S)NC2CC3CCCC(C2)N3Cc2ccccc2)cc1` (configuration not stated)?
DNA FID counter: 23; TRPC4 agonist: 51*; TRPC6 inh: inactive; TRPC6 activator: inactive; TRPC4 potent: inactive; TRPC4 block: inactive

What do the screens show for `CN1CCN(c2nc(-c3ccc(Cl)c(Cl)c3)nc3ccccc23)CC1`?
DNA FID counter: 7; TRPC4 agonist: inactive; TRPC6 inh: inactive; TRPC6 activator: inactive; TRPC4 potent: inactive; TRPC4 block: inactive

Results for Cc1nn(-c2nnc(NCc3ccccc3)nn2)c(C)c1Br ?
DNA FID counter: -6; TRPC4 agonist: inactive; TRPC6 inh: inactive; TRPC6 activator: inactive; TRPC4 potent: 17*; TRPC4 block: inactive

What do the screens show for `O=C(COc1ccc(Cl)cc1Cl)NCc1ccco1`?
DNA FID counter: -6; TRPC4 agonist: inactive; TRPC6 inh: inactive; TRPC6 activator: inactive; TRPC4 potent: inactive; TRPC4 block: inactive

How did Cn1c(=O)oc2cc(S(=O)(=O)NCc3ccccc3)ccc21 do in these assays?
DNA FID counter: -4; TRPC4 agonist: inactive; TRPC6 inh: inactive; TRPC6 activator: inactive; TRPC4 potent: inactive; TRPC4 block: inactive

What do the screens show for `Cc1ccc(C)c(S(=O)(=O)N(C)C2(C)CCS(=O)(=O)C2)c1` (configuration not stated)?
TRPC4 agonist: inactive; TRPC6 inh: inactive; TRPC6 activator: inactive; TRPC4 potent: inactive; TRPC4 block: inactive

How did Cc1ccccc1C(=O)NNC(=S)NC(=O)c1cccs1 do in these assays?
DNA FID counter: -15; TRPC4 agonist: 159*; TRPC6 inh: inactive; TRPC6 activator: inactive; TRPC4 potent: inactive; TRPC4 block: inactive

What do the screens show for `CCSc1nc(N2CCOCC2)c2c(c1C#N)CCCC2`?
DNA FID counter: -9; TRPC4 agonist: inactive; TRPC6 inh: inactive; TRPC6 activator: inactive; TRPC4 potent: inactive; TRPC4 block: inactive

How did CCOC(=O)c1c(NC(=O)c2ccccc2C)sc2c1CC(C)(C)OC2 do in these assays?
DNA FID counter: -8; TRPC4 agonist: inactive; TRPC6 inh: inactive; TRPC6 activator: inactive; TRPC4 potent: 11*; TRPC4 block: inactive

What do the screens show for `Cc1cccc(-c2nc(CNC(=O)c3ccco3)cs2)c1`?
DNA FID counter: -18; TRPC4 agonist: inactive; TRPC6 inh: inactive; TRPC6 activator: inactive; TRPC4 potent: inactive; TRPC4 block: inactive

What do the screens show for `COc1ccc(OC)c(NC(=O)COC(=O)Cc2ccc(-c3ccccc3)cc2)c1`?
DNA FID counter: -4; TRPC4 agonist: inactive; TRPC6 inh: inactive; TRPC6 activator: inactive; TRPC4 potent: 21*; TRPC4 block: inactive

How did CCc1ccc(S(=O)(=O)N2CCN(c3ccccc3OC)CC2)cc1 do in these assays?
DNA FID counter: -26; TRPC4 agonist: inactive; TRPC6 inh: inactive; TRPC6 activator: inactive; TRPC4 potent: inactive; TRPC4 block: inactive
